# In the library only some 1.4% were active in any assay of this set; here they are far more common.
# HDAC3 inh – blocks human histone deacetylase 3. recombinant HDAC3, fluorogenic peptide/trypsin coupled, fluorescence. inhibition, % at 8.3 µM. O15379. 320,000 compounds, 0.15% hits; in the data active means inhibition above about 26%, passing the limit was not always enough
# Target sequence (O15379 whole entry, looked up): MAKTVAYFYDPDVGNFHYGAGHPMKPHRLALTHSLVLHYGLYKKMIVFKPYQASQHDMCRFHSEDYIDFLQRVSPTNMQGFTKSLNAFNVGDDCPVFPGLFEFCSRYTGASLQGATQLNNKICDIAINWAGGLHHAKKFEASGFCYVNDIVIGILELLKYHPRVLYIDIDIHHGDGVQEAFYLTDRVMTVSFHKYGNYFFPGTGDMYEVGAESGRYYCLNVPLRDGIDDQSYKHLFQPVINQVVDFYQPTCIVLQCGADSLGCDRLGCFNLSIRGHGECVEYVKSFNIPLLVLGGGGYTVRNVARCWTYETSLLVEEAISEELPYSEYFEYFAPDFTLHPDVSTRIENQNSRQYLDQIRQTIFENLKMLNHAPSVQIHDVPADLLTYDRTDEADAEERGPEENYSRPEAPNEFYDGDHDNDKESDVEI
# CR mimetic SO – caloric restriction mimetics inhibiting age-related superoxide in yeast; 330,000 compounds, 0.18% hits; AID 2690; superoxide response (% of plate mean), % at 10 µM; S. cerevisiae aged cells, superoxide DHE fluorescence; stronger effect = lower value;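 active means superoxide response under a set limit, about three screen SD below normal, cut at about 65% in these data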;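 further: yeast aged for seven days with compound at 30 °C before DHE staining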
# IDE cell inh – cellular human IDE inhibition; inhibition, % at 5.59 µM; HEK cells, FAbetaB cleavage, fluorescence polarization; 320,000 compounds, 0.41% hits; AID 434962;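 active means percent inhibition above the average of all tested compounds plus 3 SD, set per screening campaign, cut at about 16% in these data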;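 further: IDE supplied by intact live HEK cells; FP after avidin binding of uncleaved biotin substrate so inhibition keeps polarization high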
# IDE act – activators of human insulin-degrading enzyme in cells; P14735; activation, % at 5.96 µM; HEK cells, FAbeta-B cleavage, fluorescence polarization; 0% vehicle, 100% cell-free pure enzyme wells; 340,000 compounds, 0.073% hits; AID 493087;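 active means activation above the mean of all tested compounds plus 3 SD, set per screening campaign, cut at about 17% in these data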
# Tb MetRS inh – Trypanosoma brucei MetRS inhibition; purified T. brucei MetRS, ATP depletion, Kinase-Glo luminescence; inhibition, % at 11.9 µM; 360,000 compounds, 0.4% hits; AID 624268;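 active means inhibition above a per-plate cutoff of the control wells' mean inhibition plus 3 SD, cut at about 5.5% in these data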
#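 Test system – parasite MetRS enzyme · Reagent – substrates ATP, L-methionine and bulk Escherichia coli tRNA · Doses – 11.9 µM compound single dose, 0.9% DMSO · Times – 15 min enzyme-compound preincubation, 2 h reaction, 10 min detection, 25 °C · Signal – Kinase-Glo luminescence, ATP depletion format · Controls – DMSO-only wells as low control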
# Efflux pump mplx – inhibitors of Candida antifungal efflux pumps expressed in yeast; S. cerevisiae Candida pump triplex, Nile Red efflux; inhibition, % at 10 µM; 330,000 compounds, 0.44% hits; AID 485275;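 active means plate passing quality check with inhibition over a set limit, or well fluorescence over plate mean plus 4 SD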;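 further: Nile Red retained in pooled yeast measured as flow cytometry median fluorescence; higher means more Nile Red kept so more efflux inhibition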
# Cmpd fluor yeast – compound fluorescence in yeast efflux pump counter-screen. shares compounds with Efflux pump mplx. S. cerevisiae AD/pABC3, flow cytometry. fluorescence ratio to DMSO, % at 10 µM. 1,700 compounds, 4% hits. AID 588517;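 active means fluorescence ratio to DMSO above its plate's cutoff, the plate mean ratio plus 5 SD, cut at about 210% in these data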;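 further: unstained yeast with no Nile Red so the signal is compound autofluorescence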
# CaMdr1 efflux inh – blocks the Candida albicans Mdr1 efflux pump in yeast | shares compounds with Efflux pump mplx | S. cerevisiae AD/CaMDR1, Nile Red efflux, flow cytometry | inhibition, % at 10 µM | 1,700 compounds, 1% hits | AID 588518; in the data active means inhibition above about 26%;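 further: higher means more Nile Red retained so more efflux inhibition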
# Cdr2 pump inh – inhibitors of Candida albicans Cdr2 efflux pump; Nile Red retention ratio vs DMSO, % at 10 µM; AID 588520; 1,700 compounds, 4% hits; S. cerevisiae AD/CaCDR2, Nile Red retention, flow cytometry; shares compounds with Efflux pump mplx; in the data active means Nile Red retention ratio vs DMSO above about 190%;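 further: higher ratio means more blocking of Cdr2 efflux of the dye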
# Cdr1 pump inh – Candida Cdr1 efflux pump inhibition; shares compounds with Efflux pump mplx; S. cerevisiae AD/CaCDR1, Nile Red efflux, flow cytometry; inhibition, % at 10 µM; 1,700 compounds, 1% hits; AID 588522;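 active means inhibition above the screen-wide mean plus twice its standard deviation, cut at about 32% in these data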
# Hits are given with their value; - = inactive; . = not tested or not shown; + = active, no number.
SMILES,HDAC3 inh,CR mimetic SO,IDE cell inh,IDE act,Tb MetRS inh,Efflux pump mplx,Cmpd fluor yeast,CaMdr1 efflux inh,Cdr2 pump inh,Cdr1 pump inh
Cc1ccc(OCC(=O)NCCNC(=O)c2ccncc2)cc1C,-,-,-,-,-,-,.,.,.,.
Cc1ccc(N(C(=O)c2csnn2)C(C(=O)NC2CCCC2)c2ccccn2)cc1 (stereo unspecified),-,-,-,-,-,-,.,.,.,.
Cc1cccc(C)c1NC(=O)CNC(=O)c1ccc(N2CCCC2)c([N+](=O)[O-])c1,-,-,-,-,-,-,.,.,.,.
COc1cccc(C2CC(c3ccccc3)=NN2S(=O)(=O)c2ccc(C)cc2)c1OC (stereo unspecified),-,-,-,-,-,1.4,-,-,-,-
Cc1ccc(-c2nnnn2C2C/C(=N\NC(N)=S)C3OCC2O3)cc1 (stereo unspecified),-,-,-,-,-,-,.,.,.,.
Cc1cccc(CNc2ccc(S(=O)(=O)N3CCCCC3)cc2)c1,-,-,-,-,-,-,.,.,.,.
CN(C)C(=O)C[C@@H]1CC[C@@H](NC(=O)C2CCC2)[C@@H](CO)O1,.,.,.,.,-,.,.,.,.,.
O=C(NCCN1CCOCC1)/C(=C\c1ccc(F)cc1)NC(=O)c1ccccc1,-,-,-,-,-,-,.,.,.,.
Cc1ccc(CNC(=O)c2cc(-c3ccccc3)nn2CC2CC(c3cccnc3)=NO2)cc1 (stereo unspecified),-,-,-,-,-,0.8,-,-,-,-
CC(C)OCCCN(C)C1CCN(S(=O)(=O)c2ccc(-c3cc(C(F)(F)F)no3)s2)CC1,-,-,-,-,-,-,.,.,.,.
CC(=O)Nc1cccc(NC(=O)c2cc(-c3cccnc3)nc3ccc(Cl)cc23)c1,-,-,-,-,-,1.4,-,-,-,-
CCOc1ccc(/C=N/NC(=O)c2nnn(-c3nonc3N)c2COc2ccc(F)cc2)cc1,-,-,-,-,-,-,-,-,-,-
CCN1/C(=C2/SC(=S)N(NC(C)=O)C2=O)Sc2ccccc21,-,-,.,-,-,0.8,-,-,-,-
CCOc1ccccc1NC(=O)CCn1cccc1,-,-,-,-,-,-,.,.,.,.
C[C@H](CO)N1C[C@H](C)[C@@H](CN(C)Cc2ccc(-c3ccccc3)cc2)Oc2c(NC(=O)Nc3ccc(C(F)(F)F)cc3)cccc2C1=O,-,-,-,-,-,-,-,-,-,-
NC(=S)NNC(=O)[C@@H]1CCCC[C@@H]1C(=O)O,-,-,-,-,-,15,-,-,-,-
CCC(CC)NC(=O)CO/N=C/c1ccccc1OC(F)F,-,-,-,-,-,-,.,.,.,.
COc1cc(OC)cc(C(=O)Nc2sc3c(c2C(N)=O)CCC3)c1,-,-,-,-,-,1.4,-,-,-,-
COC(=O)c1ccc(CN2CCC(Oc3cccc(C(=O)N4CCCC4)c3)CC2)cc1,-,-,-,-,-,5.3,-,-,-,-
Cc1cc([N+](=O)[O-])cc(C)c1OCC(=O)N/N=C/c1ccc(OC(=O)c2ccccc2Br)cc1,-,-,-,-,-,-,.,.,.,.
Cc1cccc(C)c1NC(=O)C1CC2CCC1C2 (stereo unspecified),-,-,-,-,-,0.8,-,-,-,-
Cc1ccc(C(C(=O)NC2CCCC2)N(C(=O)CCC(=O)Nc2cc(C)on2)c2ccccc2)cc1 (stereo unspecified),-,-,-,-,-,-,-,-,-,-
COc1cc(OC)c(NS(=O)(=O)c2ccc(Cl)c(C(=O)OC(C)C(=O)N3CCCC3)c2)cc1Cl (stereo unspecified),-,-,-,-,-,7.6,-,-,-,-
CC(C)(C)c1ccc2cc(F)cc(F)c2n1,.,.,.,.,-,.,.,.,.,.
C=CCN1C(=O)CSc2ccc(C(=O)NCc3ccc(F)cc3)cc21,-,-,-,-,-,-,.,.,.,.
COc1ccc(S(=O)(=O)N(C)C[C@H]2Oc3c(NC(=O)Nc4ccc(C(F)(F)F)cc4)cccc3C(=O)N([C@H](C)CO)C[C@@H]2C)cc1,32,-,-,-,-,34,-,-,-,-
O=C(c1sc2ccccc2c1Cl)N1CCN(c2ccccc2F)CC1,-,-,-,-,-,21,-,-,-,-
